Source: ChEMBL document CHEMBL4321838, “Drug Design Targeting T-Cell Factor-Driven Epithelial-Mesenchymal Transition as a Therapeutic Strategy for Colorectal Cancer” (J Med Chem, 2019)
≈ marks a conversion by molar mass, not a printed value. Calls of active or inactive are those of the source.

What was measured:
SW-620 [1] = test: Anticlonogenic activity against human SW620 cells assessed as loss of cancer stem cell stemness by measuring inhibition of colony formation at 10 uM incubated for 24 hrs followed by replating and measured after 7 days by clonogenic assay; format: functional, cell-based
SW-620 [2] = test: Antiinvasive activity in human SW620 organoids transduced with NucLight-Red virus assessed as inhibition of cell invasion at 10 uM incubated for 72 hrs and measured after 72 hrs by matrigel based fluorescence analysis; format: functional
Method in brief: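 NucLight-Red-labelled SW620 organoids treated 72 h at 10 μM in 0.1% DMSO, then dissociated. 5,000 live cells per well seeded in 50% Matrigel in the upper chamber of a migration plate, 0.5% FBS above and 20% FBS below. Invading cells tracked by bottom-side fluorescence over days, six replicates per condition.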

[3] = biological target: T1, DNA topoisomerase 2-alpha (Homo sapiens, UniProt P11388); test: Inhibition of human topoisomerase 2alpha mediated decatenation at 30 uM using kDNA as susbtrate preincubated for 20 mins followed by substrate and ATP addition and measured after 1 hr by ethidium bromide staining based gel electrophoresis method relative to control
T1 sequence (P11388 whole entry): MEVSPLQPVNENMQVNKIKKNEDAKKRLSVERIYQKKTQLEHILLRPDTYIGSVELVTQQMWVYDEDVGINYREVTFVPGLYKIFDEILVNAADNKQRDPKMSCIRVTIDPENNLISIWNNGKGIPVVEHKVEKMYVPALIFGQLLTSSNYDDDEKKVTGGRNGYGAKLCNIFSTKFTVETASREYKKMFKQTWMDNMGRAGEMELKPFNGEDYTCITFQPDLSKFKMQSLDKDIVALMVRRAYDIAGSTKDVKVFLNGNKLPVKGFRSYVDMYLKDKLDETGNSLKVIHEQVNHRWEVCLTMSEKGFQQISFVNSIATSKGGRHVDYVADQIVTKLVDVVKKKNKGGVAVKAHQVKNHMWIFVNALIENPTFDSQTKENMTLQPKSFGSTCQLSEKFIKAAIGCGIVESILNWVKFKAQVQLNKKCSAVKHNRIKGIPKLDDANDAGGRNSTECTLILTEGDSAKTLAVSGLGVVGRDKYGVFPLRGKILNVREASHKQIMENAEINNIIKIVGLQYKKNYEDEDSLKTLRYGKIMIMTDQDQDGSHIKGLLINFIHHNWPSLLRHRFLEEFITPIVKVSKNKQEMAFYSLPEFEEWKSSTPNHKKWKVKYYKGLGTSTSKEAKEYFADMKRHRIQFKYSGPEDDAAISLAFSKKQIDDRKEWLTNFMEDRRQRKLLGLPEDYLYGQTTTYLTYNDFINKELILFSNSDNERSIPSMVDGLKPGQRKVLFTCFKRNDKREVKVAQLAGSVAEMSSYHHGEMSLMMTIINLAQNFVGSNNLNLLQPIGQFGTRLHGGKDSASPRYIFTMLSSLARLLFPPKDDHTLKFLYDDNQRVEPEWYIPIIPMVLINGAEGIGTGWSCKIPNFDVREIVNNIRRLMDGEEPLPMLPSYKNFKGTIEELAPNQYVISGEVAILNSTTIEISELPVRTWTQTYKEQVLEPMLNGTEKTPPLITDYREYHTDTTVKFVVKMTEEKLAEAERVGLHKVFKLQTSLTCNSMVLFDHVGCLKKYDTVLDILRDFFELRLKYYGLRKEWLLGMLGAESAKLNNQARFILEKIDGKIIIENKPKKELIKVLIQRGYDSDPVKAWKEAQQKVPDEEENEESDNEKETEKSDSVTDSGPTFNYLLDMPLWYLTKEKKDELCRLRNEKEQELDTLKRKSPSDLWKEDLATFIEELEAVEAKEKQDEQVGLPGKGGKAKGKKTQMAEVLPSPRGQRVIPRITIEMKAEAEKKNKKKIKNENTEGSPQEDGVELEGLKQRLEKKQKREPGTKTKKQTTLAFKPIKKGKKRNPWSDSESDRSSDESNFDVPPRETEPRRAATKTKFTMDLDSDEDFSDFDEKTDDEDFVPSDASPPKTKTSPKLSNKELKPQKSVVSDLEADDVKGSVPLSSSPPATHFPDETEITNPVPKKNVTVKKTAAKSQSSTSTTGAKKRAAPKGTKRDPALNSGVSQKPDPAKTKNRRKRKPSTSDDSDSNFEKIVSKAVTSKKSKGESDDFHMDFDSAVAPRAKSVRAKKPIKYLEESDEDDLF
Method in brief: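 Human TOP2A (3 U) preincubated 20 min at 37 °C with compound at 30 μM in 1.2% DMSO. Reaction started with 2 mM ATP and 35 ng kDNA and run 1 h at 37 °C. Products resolved on 0.8% agarose in TBE with 0.2 μg/mL ethidium bromide; decatenated bands compared with vehicle.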

[4] = biological target: T1, DNA topoisomerase 2-alpha; test: Inhibition of topoisomerase 2alpha dependent TCF transcription in human SW620 organoids transduced with TOPflash luminescent reporter after 72 hrs by luciferase based TOPFlash reporter gene assay
Method in brief: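 SW620 cells stably carrying pCDH-TOPflash-luc grown as organoids: 5,000 cells per U-bottom well in phenol red-free RPMI with 5% FBS and 2% Matrigel, 72 h. Inhibitor then applied 72 h. One-Glo luciferase and CellTiter-Glo 3D added 1:1. Luciferase signal normalised to viability, then to DMSO controls.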

SW-620 [5] = test: Cytotoxicity against human SW620 organoids assessed as cell death with loss of membrane integrity after 72 hrs by CellTox Green assay; format: functional, cell-based; settings: SW-620, 72 h
Method in brief: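 SW620 tumor organoids exposed 72 h to inhibitor over 0–40 μM together with CellTox Green Express (0.5X). Whole-well mean fluorescence imaged (ex 488, em 500–550 nm). Normalised to lysis buffer as 0% viability and 0.4% DMSO as 100% viability.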

[6] = biological target: T1, DNA topoisomerase 2-alpha; test: Inhibition of topoisomerase 2alpha in human SW620 organoids transfected with VimPro-GFP reporter assessed as reversion of epithelial-mesenchymal transition by measuring reduction in vimentin expression up to 40 uM after 72 hrs by Hoechst 33342 staining based GFP reporter gene assay
Method in brief: (§1)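 SW620 cells stably carrying VimPro-GFP or EcadPro-mCherry (puromycin selected) grown as organoids and dosed 72 h. Stained with 16 μM Hoechst 33342 for 1 h and imaged as 15 z-layers, 26.5 μm apart. Nuclei segmented and GFP- or mCherry-positive cells counted above background thresholds. Percent positive cells normalised to DMSO.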

[7] = biological target: T1, DNA topoisomerase 2-alpha; test: Inhibition of topoisomerase 2alpha in human SW620 organoids transfected with EcadPro-RFP reporter assessed as reversion of epithelial-mesenchymal transition by measuring increase in E-cadherin expression up to 40 uM after 72 hrs by Hoechst 33342 staining based mCherryRFP reporter gene assay; method in brief: as §1
SW-620 [8] = test: Induction of apoptosis in human SW620 organoids assessed as increase in cleaved caspase 3/7 level at 40 uM after 72 hrs by caspase-glo 3/7 luminescence assay relative to control; format: functional
Method in brief: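 SW620 cells, 2,000 per well in 384-well ultra-low attachment plates with 2% Matrigel, grown 72 h into organoids, then dosed 72 h. Caspase-Glo 3/7 reagent added 1:1 and shaken 30 min; luminescence read. Staurosporine served as positive control and 0.4% DMSO as negative control.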

[9] = Aqueous solubility of compound in PBS at 1 mg after 18 hrs by UV based analysis; format: physicochemical
Method in brief: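 Undissolved material removed by centrifugation at 5,000g for 45 min. UV absorption compared with a fully saturated 1-propanol solution; solubility derived by linear regression.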

[10] = Half life in CD-1 mouse microsomes measured up to 1 hr by LC-MS analysis; format: ADME, Microsome
Method in brief: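 Female CD-1 mouse liver microsomes (0.5 mg/mL), substrate 1 μg/mL and 1.5 mM NADPH in 0.1 M phosphate buffer pH 7.4 at 37 °C. Samples taken from 0 to 60 min and quenched with an equal volume of acetonitrile. Parent compound remaining measured by LC-MS/MS without internal standard.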

[11] = Cmax in CD-1 mouse at 50 mg/kg, ip by LC-MS/MS analysis; format: ADME, organism-based; set-up: dose 50 mg/kg, route intraperitoneal; settings: in vivo
Method in brief: (§2)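 Female CD-1 mice, single IP injection at 50 mg/kg in 100% DMSO. Sampling from 0.25 to 24 h, three mice per time point (21 per compound). Heparinised blood was spun to plasma, mixed 1:1 with acidified acetonitrile (0.1% formic acid or 0.1% TFA depending on compound), centrifuged, then measured by LC-MS/MS.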

[12] = Tmax in CD-1 mouse at 50 mg/kg, ip by LC-MS/MS analysis; format: ADME, organism-based; settings: in vivo; method in brief: as §2
Mus musculus = test: Apparent volume of drug distribution in CD-1 mouse at 50 mg/kg, ip by LC-MS/MS analysis; format: ADME, organism-based; settings: in vivo; method in brief: as §2
[13] = AUC(0 to t) in CD-1 mouse at 50 mg/kg, ip by LC-MS/MS analysis; format: ADME, organism-based; settings: in vivo; method in brief: as §2
[14] = Clearance in CD-1 mouse at 50 mg/kg, ip by LC-MS/MS analysis; format: ADME, organism-based; settings: in vivo; method in brief: as §2
[15] = Half life of terminal disposition phase in CD-1 mouse at 50 mg/kg, ip by LC-MS/MS analysis; format: ADME, organism-based; settings: in vivo, read-out: t1/2lambda (converted); method in brief: as §2
SW-620 [16] = test: Induction of early stage cell death in human SW620 organoids transfected with EcadPro-RFP reporter assessed as loss of RFP reporter activity at 40 uM at after 72 hrs by Hoechst 33342 staining based mCherryRFP reporter gene assay; settings: sw-620, 72 h
[17] = Metabolic stability in CD-1 mouse inactive microsomes incubated for 1 hr by LC-MS/MS analysis; format: ADME, Microsome
[18] = Metabolic stability in CD-1 mouse active microsomes assessed as CYP450-mediated oxidative phase 1 metabolite formation measured up to 60 mins by LC-MS/MS analysis; format: ADME; settings: 1 h
[19] = Drug metabolism in CD-1 mouse active microsomes assessed as CYP450-mediated oxidative phase 1 metabolite formation by LC-MS/MS analysis
SW-620 [20] = test: Cytotoxicity against human SW620 organoids assessed as growth inhibition at 10 uM after 72 hrs by brightfield imaging of organoid volume

inhibition [3]: 90%
IC50 [4]: 700 nM
inhibition [6]: Active
inhibition [7]: Active
solubility thermodynamic at 18 h [9]: 1520 µg/mL (≈ 3.69 mM)
t1/2 [10]: 8.53 min
Cmax [11]: 10900 ng/mL
Tmax [12]: 15 min
Vz (Mus musculus): 34 L/kg
AUC(0-t) [13]: 13000 ng·h/mL
CL/F [14]: 62.2 mL/min/kg
half-life [15]: 379 min
Stability [17]: Stable
Drug metabolism [18]: Metabolite_Detected
Drug metabolism [19]: Metabolite_Notdetected
SMILES: O=C(CCN1CCOCC1)Nc1ccc2c(-c3cc(F)ccc3O)ccnc2c1O
inhibition (SW-620 [1]): Active
inhibition (SW-620 [2]): Active
EC50 (SW-620 [5]): 16 µM
fold change (FC) (SW-620 [8]): 9
Activity (SW-620 [16]): Active
growth inhibition (GI) (SW-620 [20]): Active
